Data published in ChEMBL document CHEMBL4392827, “Tryptamine derivatives disarm colistin resistance in polymyxin-resistant gram-negative bacteria” (Bioorg Med Chem, 2019).

Tests used:
Klebsiella pneumoniae [1] = assay: Toxicity in Klebsiella pneumoniae B9 after 18 hrs by broth microdilution assay; type: organism-based
Outline: (§1)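 Single-agent MIC per CLSI broth microdilution. Cells from a 4–6 h culture in cation-adjusted Mueller-Hinton broth adjusted to 5 ×10^5 CFU/mL. Compound (DMSO stock) added to 200 μM top concentration and twofold serially diluted six times, with an untreated control row. Plates sealed and incubated stationary at 37°C for 18 h before MIC read.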

Acinetobacter baumannii [2] = assay: Toxicity in Acinetobacter baumannii ATCC 17978 expressing mcr1 gene after 18 hrs by broth microdilution assay; type: organism-based; outline: as §1
Acinetobacter baumannii [3] = assay: Potentiation of colistin-induced antimicrobial activity against colistin-resistant Acinetobacter baumannii isolate 3941 assessed as fold reduction in colistin MIC at 60 uM after 18 hrs by broth microdilution assay; type: functional
Outline: (§2)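 Checkerboard-style resensitization following adapted CLSI broth microdilution. Bacteria were grown 4–6 h in CAMHB and subcultured to 5×10^5 CFU/mL. Adjuvant was added from DMSO stock and held constant while colistin was serially diluted in the dosed subculture. Plates were incubated stationary at 37°C for 18 h, then MICs were read. Fold reduction was taken relative to the colistin MIC without adjuvant.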

Acinetobacter baumannii [4] = assay: Potentiation of colistin-induced antimicrobial activity against colistin-resistant Acinetobacter baumannii isolate 4112 assessed as fold reduction in colistin MIC at 60 uM after 18 hrs by broth microdilution assay; type: functional; outline: as §2
Klebsiella pneumoniae [5] = assay: Potentiation of colistin-induced antimicrobial activity against colistin-resistant Klebsiella pneumoniae isolate A5 assessed as fold reduction in colistin MIC at 60 uM after 18 hrs by broth microdilution assay; type: functional; outline: as §2
Klebsiella pneumoniae [6] = assay: Potentiation of colistin-induced antimicrobial activity against colistin-resistant Klebsiella pneumoniae isolate C3 assessed as fold reduction in colistin MIC at 60 uM after 18 hrs by broth microdilution assay; type: functional; outline: as §2
Escherichia coli = assay: Potentiation of colistin-induced antimicrobial activity against Escherichia coli ATCC 25922 assessed as fold reduction in colistin MIC at 60 uM after 18 hrs by broth microdilution assay; type: functional
Outline: (§3)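 Bacteria grown 4–6 h in cation-adjusted Mueller-Hinton broth and diluted to 5 ×10^5 CFU/mL. Adjuvant from DMSO stock held at fixed 60 μM while colistin is twofold serially diluted in the same adjuvant-dosed broth. Plates sealed and kept stationary at 37°C for 18 h. Colistin MIC read and fold reduction taken relative to colistin alone.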

Klebsiella pneumoniae [7] = assay: Potentiation of colistin-induced antimicrobial activity against Klebsiella pneumoniae ATCC BAA-2146 expressing NDM1 gene assessed as fold reduction in colistin MIC at 60 uM after 18 hrs by broth microdilution assay; type: functional; outline: as §3
Acinetobacter baumannii [8] = assay: Potentiation of colistin-induced antimicrobial activity against colistin-resistant Acinetobacter baumannii isolate 3942 assessed as fold reduction in colistin MIC at 40 uM after 18 hrs by broth microdilution assay; type: functional
Outline: (§4)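 CLSI-adapted broth microdilution. Bacteria were grown 4–6 h in cation-adjusted Mueller-Hinton broth and subcultured to 5 ×10^5 CFU/mL. The subculture was dosed with adjuvant from DMSO stock at a constant final concentration, then colistin was added and serially diluted across wells. Plates were incubated stationary at 37°C for 18 h and the MIC recorded. Fold reduction is relative to the colistin MIC without adjuvant.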

Acinetobacter baumannii [9] = assay: Potentiation of colistin-induced antimicrobial activity against colistin-resistant Acinetobacter baumannii isolate 3942 assessed as fold reduction in colistin MIC at 30 uM after 18 hrs by broth microdilution assay; type: functional; outline: as §4
Acinetobacter baumannii [10] = assay: Potentiation of colistin-induced antimicrobial activity against colistin-resistant Acinetobacter baumannii isolate 3942 assessed as fold reduction in colistin MIC at 20 uM after 18 hrs by broth microdilution assay; type: functional; outline: as §4
Acinetobacter baumannii [11] = assay: Potentiation of colistin-induced antimicrobial activity against colistin-resistant Acinetobacter baumannii isolate 3942 assessed as fold reduction in colistin MIC at 15 uM after 18 hrs by broth microdilution assay; type: functional; outline: as §4
Acinetobacter baumannii [12] = assay: Potentiation of colistin-induced antimicrobial activity against colistin-resistant Acinetobacter baumannii isolate 3942 assessed as fold reduction in colistin MIC at 10 uM after 18 hrs by broth microdilution assay; type: functional; outline: as §4
Klebsiella pneumoniae [13] = assay: Potentiation of colistin-induced antimicrobial activity against colistin-resistant Klebsiella pneumoniae isolate C3 assessed as fold reduction in colistin MIC at 30 uM after 18 hrs by broth microdilution assay; type: functional; outline: as §4
Klebsiella pneumoniae [14] = assay: Potentiation of colistin-induced antimicrobial activity against colistin-resistant Klebsiella pneumoniae isolate C3 assessed as fold reduction in colistin MIC at 20 uM after 18 hrs by broth microdilution assay; type: functional; outline: as §4
Klebsiella pneumoniae [15] = assay: Potentiation of colistin-induced antimicrobial activity against colistin-resistant Klebsiella pneumoniae isolate C3 assessed as fold reduction in colistin MIC at 15 uM after 18 hrs by broth microdilution assay; type: functional; outline: as §4
Klebsiella pneumoniae [16] = assay: Potentiation of colistin-induced antimicrobial activity against colistin-resistant Klebsiella pneumoniae isolate C3 assessed as fold reduction in colistin MIC at 10 uM after 18 hrs by broth microdilution assay; type: functional; outline: as §4
Klebsiella pneumoniae [17] = assay: Potentiation of colistin-induced antimicrobial activity against colistin-resistant Klebsiella pneumoniae isolate C3 assessed as fold reduction in colistin MIC at 5 uM after 18 hrs by broth microdilution assay; type: functional; outline: as §4
Acinetobacter baumannii [18] = assay: Potentiation of colistin-induced antimicrobial activity against colistin-resistant Acinetobacter baumannii isolate 3942 assessed as fold reduction in colistin MIC at 60 uM incubated for 2 to 24 hrs under shaking condition in presence of 0.001% triton X-100 by broth microdilution assay; type: functional
Acinetobacter baumannii [19] = assay: Potentiation of colistin-induced antimicrobial activity against colistin-resistant Acinetobacter baumannii isolate 3942 assessed as fold reduction in colistin MIC at 30 uM incubated for 2 to 24 hrs under shaking condition in presence of 0.001% triton X-100 by broth microdilution assay; type: functional
Klebsiella pneumoniae [20] = assay: Potentiation of colistin-induced antimicrobial activity against colistin-resistant Klebsiella pneumoniae isolate C3 assessed as fold reduction in colistin MIC at 30 uM incubated for 2 to 24 hrs under shaking condition in presence of 0.001% triton X-100 by broth microdilution assay; type: functional
Acinetobacter baumannii [21] = assay: Toxicity in colistin-resistant Acinetobacter baumannii isolate 3942 at 60 uM after 18 hrs by broth microdilution assay; type: organism-based
Klebsiella pneumoniae [22] = assay: Induction of membrane permeabilization in colistin-resistant Klebsiella pneumoniae isolate C3 at 60 uM measured after 1 hr by SYTO-9/propidium iodide staining based fluorescence assay relative to control; type: functional
Outline: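 Cells were grown overnight in CAMHB at 37°C, diluted 1:10 and grown 4 h more to an OD600 of ~0.3. They were pelleted, washed with sterile water and resuspended at 1/10 volume in water containing compound. After 1 h at 37°C with shaking, cells were washed and stained with SYTO-9/propidium iodide (1:1, 3 μL/mL) for 15 min at RT. Emission was read at 530 and 645 nm (excitation 485 nm), and the green/red ratio was expressed as % of the untreated control.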

[23] = Hemolytic activity in sheep erythrocytes assessed as hemolysis at 100 uM incubated for 1 hr under shaking condition by UV-spectrophotometry; type: ADME, cell-based, Ovis aries, Erythrocyte; conditions: read-out: Activity
Outline: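 Washed sheep erythrocytes (defibrinated blood spun, resuspended in PBS three times) diluted 10-fold in PBS containing compound from DMSO stock. DMSO negative control (0% lysis), 1% Triton X100 positive control (100% lysis). 1 h at 37°C with shaking, then spun 10 min at 10,000 rpm and supernatant diluted 1:40 in distilled water.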

Compound: O=C(NCc1c[nH]c2ccccc12)c1cc(Br)c(Br)[nH]1
- MIC (Klebsiella pneumoniae [1]): > 200 µM
- MIC (Acinetobacter baumannii [2]): > 200 µM
- fold change (FC) (Acinetobacter baumannii [3]): 1024
- fold change (FC) (Acinetobacter baumannii [4]): 2048
- fold change (FC) (Klebsiella pneumoniae [5]): 512
- fold change (FC) (Klebsiella pneumoniae [6]): 2048
- fold change (FC) (Escherichia coli): 4
- fold change (FC) (Klebsiella pneumoniae [7]): 0
- fold change (FC) (Acinetobacter baumannii [8]): 256
- fold change (FC) (Acinetobacter baumannii [9]): 128
- fold change (FC) (Acinetobacter baumannii [10]): 16
- fold change (FC) (Acinetobacter baumannii [11]): 8
- fold change (FC) (Acinetobacter baumannii [12]): 2
- fold change (FC) (Klebsiella pneumoniae [13]): 128
- fold change (FC) (Klebsiella pneumoniae [14]): 128
- fold change (FC) (Klebsiella pneumoniae [15]): 64
- fold change (FC) (Klebsiella pneumoniae [16]): 32
- fold change (FC) (Klebsiella pneumoniae [17]): 4
- fold change (FC) (Acinetobacter baumannii [18]): 1024
- fold change (FC) (Acinetobacter baumannii [19]): 128
- fold change (FC) (Klebsiella pneumoniae [20]): 512
- Activity (Acinetobacter baumannii [21]): Non-Toxic
- fold change (FC) (Klebsiella pneumoniae [22]): 1.5
- hemolysis at 1 h, 100 µM [23]: < 1%
